# Experimental data taken from article PMC3495079 (Biochemistry, 2012).
# Legend:
# [1] = biological target: T1, HsDcpS (Homo sapiens, UniProt Q96C86); assay: HPLC analysis of cap analog hydrolysis by recombinant DcpS; format: biochemical; conditions: for Hydrolysis by DcpS (HPLC, Figure 3): 60 min or 24 h; for Hydrolysis by DcpS (HPLC): up to 24 h
# T1 sequence (Q96C86 1-337): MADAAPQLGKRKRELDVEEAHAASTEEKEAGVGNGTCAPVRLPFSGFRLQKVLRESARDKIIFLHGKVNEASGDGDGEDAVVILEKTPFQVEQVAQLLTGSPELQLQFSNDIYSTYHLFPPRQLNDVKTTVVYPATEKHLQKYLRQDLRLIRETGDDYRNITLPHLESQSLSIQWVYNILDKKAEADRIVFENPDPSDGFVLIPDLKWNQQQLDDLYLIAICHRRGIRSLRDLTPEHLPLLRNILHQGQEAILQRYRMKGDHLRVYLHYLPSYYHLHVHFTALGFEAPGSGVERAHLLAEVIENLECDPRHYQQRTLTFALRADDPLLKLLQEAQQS
# How it was run: (§1)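 His-tagged recombinant enzyme was expressed in E. coli and purified by Ni-NTA and gel filtration. Cap analog (15 μM) was preincubated 10 min, then DcpS was added at 0.02 or 0.2 μM. Buffers were Tris/MgAc/(NH4)2SO4 at 37 °C, or Tris/KCl/EDTA/DTT at 20 °C. Aliquots were taken at 5–60 min and 24 h and heat-stopped (97 °C, 2.5 min). Reverse-phase HPLC used a methanol/KH2PO4 gradient with A260 and fluorescence detection. Products were identified by retention time, and % substrate hydrolyzed was recorded.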
# [2] = biological target: T2, AsDcpS (Ascaris suum, UniProt D3K0N9); assay: HPLC analysis of cap analog hydrolysis by recombinant DcpS; format: biochemical, A. suum; conditions: 15 μM substrate; for Hydrolysis by DcpS (HPLC): up to 24 h
# [3] = biological target: T3, CeDcpS (Caenorhabditis elegans, UniProt G5EFS4); assay: HPLC analysis of cap analog hydrolysis by recombinant DcpS; format: biochemical, C. elegans; conditions: 15 μM substrate; for Hydrolysis by DcpS (HPLC): up to 24 h
# T3 sequence (G5EFS4 1-311): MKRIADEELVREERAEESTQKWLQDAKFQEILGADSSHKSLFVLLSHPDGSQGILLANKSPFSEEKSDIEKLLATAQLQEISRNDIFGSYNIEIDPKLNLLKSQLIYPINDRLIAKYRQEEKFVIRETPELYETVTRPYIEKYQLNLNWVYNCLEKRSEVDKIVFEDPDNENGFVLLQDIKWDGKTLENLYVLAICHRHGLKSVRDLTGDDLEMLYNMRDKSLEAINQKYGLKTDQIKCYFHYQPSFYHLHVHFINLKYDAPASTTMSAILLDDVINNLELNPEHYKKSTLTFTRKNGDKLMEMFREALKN
# How it was run: as §1
# [4] = biological target: T2, AsDcpS; assay: Fluorescence titration; format: binding, A. suum; conditions: for Equilibrium association constant KAS, AsDcpS: 20 °C, 50 mM Tris HCl, 200 mM KCl, 0.5 mM EDTA, 1 mM DTT, pH 7.6
# [5] = biological target: T3, CeDcpS; assay: Fluorescence titration; format: binding, C. elegans; conditions: for Equilibrium association constant KAS, CeDcpS: 20 °C, 50 mM Tris HCl, 200 mM KCl, 0.5 mM EDTA, 1 mM DTT, pH 7.6
# How it was run: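 His-tagged CeDcpS was expressed in E. coli and purified by Ni-NTA and gel filtration. Binding was read as quenching of intrinsic Trp fluorescence using time-synchronized titration. Ligand solutions of increasing concentration (5 μM–2 mM) were added to 0.2 μM initial protein. Excitation was 280 nm and emission 340 nm, corrected for dilution and inner filter. KAS was fitted by non-linear regression and reported as a weighted average of 3–5 titrations.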
# [6] = biological target: T4, ScDcpS (Saccharomyces cerevisiae, UniProt Q06151); assay: HPLC analysis of cap analog hydrolysis by recombinant DcpS; format: biochemical, S. cerevisiae; conditions: 15 μM substrate; for Hydrolysis by DcpS (HPLC): up to 24 h
# How it was run: as §1
# [7] = biological target: recombinant CeDcpS; conditions: substrate m^7GpppBODIPY; cited from earlier work
# [8] = biological target: T1, HsDcpS; assay: Fluorescence titration; format: binding; conditions: ratio of KAS values
# [9] = biological target: T1, HsDcpS; assay: Inhibition of DcpS hydrolysis of m^7GpppG, HPLC; format: biochemical
# [10] = biological target: T2, AsDcpS; assay: Inhibition of DcpS hydrolysis of m^7GpppG, HPLC; format: biochemical, A. suum
# [11] = biological target: T3, CeDcpS; assay: Inhibition of DcpS hydrolysis of m^7GpppG, HPLC; format: biochemical, C. elegans
# How it was run: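 Recombinant His-tagged C. elegans DcpS was expressed in E. coli and purified by Ni-NTA and gel filtration. Enzyme at 0.02 μM, m7GpppG 15 μM, test compound 0.1–50 μM, in 50 mM Tris HCl, 200 mM KCl, 0.5 mM EDTA, 1 mM DTT, pH 7.6. Preincubated 10 min, reacted 10 min at 20 °C, heat-stopped, products by reverse-phase HPLC. IC50 taken from conversion versus concentration; Ki from tight-binding competitive equation.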
# [12] = biological target: T4, ScDcpS; assay: Inhibition of DcpS hydrolysis of m^7GpppG, HPLC; format: biochemical, S. cerevisiae
# How it was run: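 Yeast DcpS (His-tagged, E. coli-expressed, Ni-NTA plus gel filtration) used at 0.10 μM to give 50% uninhibited conversion in 10 min. Substrate m7GpppG 15 μM; test compound 0.1–50 μM; buffer 50 mM Tris HCl, 200 mM KCl, 0.5 mM EDTA, 1 mM DTT, pH 7.6; 20 °C. Stopped at 97 °C for 2.5 min, analysed by reverse-phase HPLC. IC50 from substrate-conversion plot; Ki via tight-binding competitive equation.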
# [13] = biological target: T1, HsDcpS; conditions: 20 °C, 50 mM Tris HCl, 200 mM KCl, 0.5 mM EDTA, 1 mM DTT, pH 7.6; cited from earlier work
# [14] = test system: recombinant C. elegans decapping scavenger; assay: Competitor inhibition of CeDcpS hydrolytic activity; format: biochemical
# [15] = biological target: T3, CeDcpS; conditions: substrate of CeDcpS; cited from earlier work
# [16] = biological target: T4, ScDcpS; conditions: substrate of ScDcpS; cited from earlier work
# [17] = condition (2): 20 °C, pH 7.6, 15 μM substrate, 0.02 μM DcpS
# [18] = condition (2): 20 °C, pH 7.6, 0.02 μM DcpS
# [19] = condition (1): 37 °C, pH 8.0, 15 μM substrate, 0.02 or 0.2 μM DcpS
# [20] = condition (2): 20 °C, pH 7.6, 15 μM substrate, 0.2 μM DcpS
# [21] = condition (1): 37 °C, pH 8.0, 0.02 or 0.2 μM DcpS
# [22] = condition (2): 20 °C, pH 7.6, 0.2 μM DcpS
# [23] = condition (2), 0.02 μM DcpS, Figure 3
# [24] = after 60 min, 20 °C, pH 7.6, 0.02 μM DcpS
# T4 sequence (Q06151 whole entry): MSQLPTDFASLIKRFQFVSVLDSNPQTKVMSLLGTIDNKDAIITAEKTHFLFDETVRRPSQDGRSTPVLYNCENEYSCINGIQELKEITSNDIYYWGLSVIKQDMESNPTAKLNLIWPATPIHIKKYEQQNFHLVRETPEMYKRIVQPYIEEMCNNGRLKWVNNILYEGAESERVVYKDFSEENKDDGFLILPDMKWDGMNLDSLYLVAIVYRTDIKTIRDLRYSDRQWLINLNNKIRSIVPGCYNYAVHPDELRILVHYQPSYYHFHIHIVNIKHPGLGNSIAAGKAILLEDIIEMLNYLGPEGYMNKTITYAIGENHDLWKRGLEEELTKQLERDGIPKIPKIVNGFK
# T2 sequence (D3K0N9 whole entry): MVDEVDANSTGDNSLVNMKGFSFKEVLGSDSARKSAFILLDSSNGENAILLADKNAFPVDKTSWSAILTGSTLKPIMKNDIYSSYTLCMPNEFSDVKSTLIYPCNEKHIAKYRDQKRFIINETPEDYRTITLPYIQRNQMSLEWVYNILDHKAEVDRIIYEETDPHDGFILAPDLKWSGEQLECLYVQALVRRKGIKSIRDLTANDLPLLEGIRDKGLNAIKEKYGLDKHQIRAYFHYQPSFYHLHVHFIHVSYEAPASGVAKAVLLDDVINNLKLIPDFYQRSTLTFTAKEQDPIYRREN
SMILES,"Hydrolysis by DcpS (HPLC, Figure 3) [1, 17]","Hydrolysis by DcpS (HPLC, Figure 3) [2, 18]","Hydrolysis by DcpS (HPLC, Figure 3) [3, 18]","Equilibrium association constant KAS, AsDcpS [4]","Equilibrium association constant KAS, CeDcpS [5]","Hydrolysis by DcpS (HPLC) [1, 19]","Hydrolysis by DcpS (HPLC) [1, 20]","Hydrolysis by DcpS (HPLC) [2, 21]","Hydrolysis by DcpS (HPLC) [2, 22]","Hydrolysis by DcpS (HPLC) [3, 21]","Hydrolysis by DcpS (HPLC) [3, 22]","Hydrolysis by DcpS (HPLC) [6, 21]","Hydrolysis by DcpS (HPLC) [6, 22]",further results
Nc1nc2c(ncn2[C@@H]2O[C@H](COP(=O)(O)OP(=O)(O)OP(=O)(O)OC[C@H]3O[C@@H](n4cnc5c(=O)[nH]c(N)nc54)[C@H](O)[C@@H]3O)[C@@H](O)[C@H]2O)c(=O)[nH]1 [GpppG],does not occur,does not occur,much slower as compared to m^7GpppG,,,,,,,,,,,
"CN(C)c1nc2c(c(=O)[nH]1)[n+](C)cn2[C@@H]1O[C@H](COP(=O)(O)OP(=O)(O)O)[C@@H](O)[C@H]1O [m3^2,2,7GDP, 2,2,7-trimethylguanosine diphosphate]",,,,0.53 ± 0.16 µM⁻¹,1.44 ± 0.26 µM⁻¹,not degraded,resistant to cleavage,not degraded,resistant to cleavage,not degraded,resistant to cleavage,not degraded,resistant to cleavage,
"CN(C)c1nc2c(c(=O)[nH]1)[n+](C)cn2[C@@H]1O[C@H](COP(=O)(O)O)[C@@H](O)[C@H]1O [m3^2,2,7GMP]",,,,0.28 ± 0.27 µM⁻¹,2.88 ± 0.67 µM⁻¹,,,,,,,,,
"CN(C)c1nc2c(c(=O)[nH]1)[n+](C)cn2[C@@H]1O[C@H](COP(=O)(O)OP(=O)(O)OP(=O)(O)O)[C@@H](O)[C@H]1O [m3^2,2,7GTP]",,have activity,have activity,,,,,,,,,,,
"CN(C)c1nc2c(c(=O)[nH]1)[n+](C)cn2[C@@H]1O[C@H](COP(=O)(O)OP(=O)(O)OP(=O)(O)OC[C@H]2O[C@@H](n3cnc4c(=O)[nH]c(N)nc43)[C@H](O)[C@@H]2O)[C@@H](O)[C@H]1O [m3^2,2,7GpppG]",not observed,readily hydrolyze,readily hydrolyze,,,,,,,,,,,Ki [7]: 28000 nM
"C[n+]1cn([C@@H]2O[C@H](COP(=O)(O)OP(=O)([O-])O)[C@@H](O)[C@H]2O)c2nc(N)[nH]c(=O)c21 [m^7GDP, 7-methylguanosine diphosphate]",,,,,,not degraded,resistant to cleavage,not degraded,resistant to cleavage,not degraded,resistant to cleavage,not degraded,resistant to cleavage,"Fold higher affinity of human DcpS compared to m^7GMP [8]: 6 fold; Kd [4]: 5.4 nM; Kd [5]: 10.3 nM; IC50 [9]: 4170 ± 500 nM; IC50 [10]: 1440 ± 110 nM; IC50 [11]: 2170 ± 130 nM; Ki [11]: 156 ± 20 nM; IC50 [12]: 3950 ± 230 nM; Ki [12]: 36 ± 2 nM; Equilibrium association constant KAS, HsDcpS [13]: 114 ± 8 µM⁻¹"
"C[n+]1cn([C@@H]2O[C@H](COP(=O)(O)O)[C@@H](O)[C@H]2O)c2nc(N)[nH]c(=O)c21 [m^7GMP, 7-methylguanosine monophosphate]",,,,26.35 ± 1.84 µM⁻¹,8.00 ± 0.65 µM⁻¹,,,,,,,,,"Competitor concentration for 50% inhibition, fold higher than for m^7GDP [14]: about 20 fold; Equilibrium association constant KAS, HsDcpS [13]: 19 ± 1 µM⁻¹"
Cn1c[n+]([C@@H]2O[C@H](COP(=O)([O-])OP(=O)(O)OP(=O)(O)O)[C@@H](O)[C@H]2O)c2nc(N)[nH]c(=O)c21 [m^7GTP],efficiently hydrolyzed,efficiently hydrolyzed,efficiently hydrolyzed,,,,,,,,,,,"Rate of degradation by HsDcpS, fold slower than by AsDcpS and CeDcpS [1, 23]: 2 fold"
Cn1c[n+]([C@@H]2O[C@H](COP(=O)(O)OP(=O)([O-])OP(=O)(O)OC[C@H]3O[C@@H](n4cnc5c(=O)[nH]c(N)nc54)[C@H](O)[C@@H]3O)[C@@H](O)[C@H]2O)c2nc(N)[nH]c(=O)c21 [m^7GpppG],,,,,,very fast,,very fast,,very fast,,very fast,,"Extent of decapping (% of hydrolyzed substrate) ([1]; after 60 min, 20 °C, pH 7.6, 15 μM substrate, 0.02 μM DcpS): 95%; Cleavage efficiency by HsDcpS, fold higher than m^7GTP [1, 23]: ~ 2 fold; Time to complete conversion of the substrate to products [1, 20]: less than 3 minutes; Extent of decapping (% of hydrolyzed substrate) [2, 24]: 95%; Time to complete conversion of the substrate to products [2, 22]: less than 3 minutes; Extent of decapping (% of hydrolyzed substrate) [3, 24]: 95%; Time to complete conversion of the substrate to products [3, 22]: less than 3 minutes; Time to complete conversion of the substrate to products [6, 22]: less than 3 minutes; Km [15]: 1.17 ± 0.14 µM; Km [16]: 0.14 µM"
C[n+]1cn([C@@H]2O[C@H](COP(=O)(O)OP(=O)(O)OP(=O)(O)OC[C@H]3O[C@@H](n4c[n+](C)c5c(=O)[nH]c(N)nc54)[C@H](O)[C@@H]3O)[C@@H](O)[C@H]2O)c2nc(N)[nH]c(=O)c21 [m^7Gpppm^7G],,,,,,,significantly slower than that of m^7GpppG,,significantly slower than that of m^7GpppG,,significantly slower than that of m^7GpppG,,significantly slower than that of m^7GpppG,
